Data reported in ChEMBL document CHEMBL1153025, “Triterpene glycosides from the underground parts of Caulophyllum thalictroides” (J Nat Prod, 2009).
In brackets after ≈: the same amount, converted by molar mass.

The compounds below were run on HL-60 (assay: Cytotoxicity against human HL60 cells up to 20 ug/ml after 72 hrs by MTT assay). Settings: not given.
Assay type: functional, cell-based
Summary of the method: (§1)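 HL-60 (JCRB 0085) cells in RPMI 1640 with 10% FBS, L-glutamine, penicillin G and streptomycin, seeded at 4 × 10^4 cells/mL, preincubated 24 h at 37 °C in 5% CO2. Sample added in EtOH-H2O (1:1) to final 0.1-20 µg/mL; vehicle in controls. After 72 h, MTT 4 h, centrifuged, formazan dissolved in DMSO. Mean ± SEM of three experiments in triplicate.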
In the case of `C[C@@H]1O[C@@H](O[C@H]2[C@H](O)[C@@H](O)[C@H](OC[C@H]3O[C@@H](OC(=O)[C@]45CCC(C)(C)C[C@H]4C4=CC[C@@H]6[C@@]7(C)CC[C@H](O[C@@H]8OC[C@H](O)[C@H](O)[C@H]8O)[C@@](C)(CO)[C@@H]7CC[C@@]6(C)[C@]4(C)CC5)[C@H](O)[C@@H](O)[C@@H]3O)O[C@@H]2CO)[C@H](O)[C@H](O)[C@H]1O`, the Activity is reported as “Not toxic”.
In the case of `C[C@H]1[C@@H]2[C@H]3CC[C@@H]4[C@@]5(C)CC[C@H](O[C@@H]6OC[C@H](O)[C@H](O)[C@H]6O[C@@H]6O[C@H](CO)[C@@H](O)[C@H](O)[C@H]6O)C(C)(C)[C@@H]5CC[C@@]4(C)[C@]3(C)CC[C@@]23CC[C@]1(C)OC3=O`, the Activity is reported as “Not toxic”.
`C[C@@H]1O[C@@H](O[C@H]2[C@H](O)[C@@H](O)[C@H](OC[C@H]3O[C@@H](OC(=O)[C@]45CCC(C)(C)C[C@H]4C4=CC[C@@H]6[C@@]7(C)CC[C@H](O)[C@@](C)(CO)[C@@H]7CC[C@@]6(C)[C@]4(C)CC5)[C@H](O)[C@@H](O)[C@@H]3O)O[C@@H]2CO)[C@H](O)[C@H](O)[C@H]1O` was tested, and the Activity was “Not toxic”.
With `C[C@@H]1O[C@@H](O[C@H]2[C@H](O)[C@@H](O)[C@H](OC[C@H]3O[C@@H](OC(=O)[C@]45CCC(C)(C)C[C@H]4C4=CC[C@@H]6[C@@]7(C)CC[C@H](O[C@@H]8OC[C@H](O)[C@H](O)[C@H]8O[C@@H]8O[C@H](CO)[C@@H](O)[C@H](O)[C@H]8O)[C@@](C)(CO)[C@@H]7CC[C@@]6(C)[C@]4(C)CC5)[C@H](O)[C@@H](O)[C@@H]3O)O[C@@H]2CO)[C@H](O)[C@H](O)[C@H]1O` the Activity was “Not toxic”.
For `CC1(C)CC[C@@]23C(=O)O[C@]4([C@@H]2C1)[C@H]1O[C@H]1[C@@H]1[C@@]2(C)CC[C@H](O[C@@H]5OC[C@H](O)[C@H](O)[C@H]5O)[C@@](C)(CO)[C@@H]2CC[C@@]1(C)[C@]4(C)C[C@H]3O`, the Activity was “Not toxic”.
`CC1(C)CC[C@]2(C(=O)O)[C@H](O)C[C@]3(C)C(=CC[C@@H]4[C@@]5(C)CC[C@H](O[C@@H]6OC[C@H](O)[C@H](O)[C@H]6O)[C@@](C)(C=O)[C@@H]5CC[C@]43C)[C@@H]2C1` was tested, and the Activity was “Not toxic”.
`CC1(C)CC[C@]2(C(=O)O[C@@H]3O[C@H](CO[C@@H]4O[C@H](CO)[C@@H](O)[C@H](O)[C@H]4O)[C@@H](O)[C@H](O)[C@H]3O)[C@H](O)C[C@]3(C)C(=CC[C@@H]4[C@@]5(C)CC[C@H](O[C@@H]6OC[C@H](O)[C@H](O)[C@H]6O)[C@@](C)(CO)[C@@H]5CC[C@]43C)[C@@H]2C1` was tested, and the Activity was “Not toxic”.
`C[C@H]1[C@@H]2C3CC[C@@H]4[C@@]5(C)CC[C@H](O[C@@H]6OC[C@H](O)[C@H](O)[C@H]6O[C@@H]6O[C@H](CO)[C@@H](O)[C@H](O)[C@H]6O)C(C)(C)[C@@H]5CC[C@@]4(C)[C@]3(C)CC[C@@]2(C(=O)O)CC[C@@]1(C)O` (stereo partly drawn) was tested, and the Activity was “Not toxic”.
For `CC1(C)CC[C@@]2(C(=O)O)C(=C3C=C[C@@H]4[C@@]5(C)CC[C@H](O[C@@H]6OC[C@H](O)[C@H](O)[C@H]6O)[C@@](C)(CO)[C@@H]5CC[C@@]4(C)[C@]3(C)C[C@H]2O)C1`, the Activity was “Not toxic”.
`CC1(C)CC[C@]2(C(=O)O)[C@H](O)C[C@]3(C)C(=CC[C@@H]4[C@@]5(C)CC[C@H](O[C@@H]6OC[C@H](O)[C@H](O)[C@H]6O)[C@@](C)(CO)[C@@H]5CC[C@]43C)[C@@H]2C1` was tested, and the Activity was “Not toxic”.
For `CC1(C)CC[C@]2(C(=O)O)[C@H](O)C[C@]3(C)C(=CC[C@@H]4[C@@]5(C)CC[C@H](O[C@@H]6OC[C@H](O)[C@H](O)[C@H]6O[C@@H]6O[C@H](CO)[C@@H](O)[C@H](O)[C@H]6O)[C@@](C)(CO)[C@@H]5CC[C@]43C)[C@@H]2C1`, the Activity was “Not toxic”.
In the case of `C[C@@H]1O[C@@H](O[C@H]2[C@H](O)[C@@H](O)[C@H](OC[C@H]3O[C@@H](OC(=O)[C@]45CCC(C)(C)C[C@H]4C4=CC[C@@H]6[C@@]7(C)CC[C@H](O[C@@H]8OC[C@H](O)[C@H](O)[C@H]8O)[C@@](C)(CO)[C@@H]7CC[C@@]6(C)[C@]4(C)C[C@H]5O)[C@H](O)[C@@H](O)[C@@H]3O)O[C@@H]2CO)[C@H](O)[C@H](O)[C@H]1O`, the Activity is reported as “Not toxic”.
For `CC1(C)CC[C@]2(C(=O)O[C@@H]3O[C@H](CO)[C@@H](O)[C@H](O)[C@H]3O)[C@H](O)C[C@]3(C)C(=CC[C@@H]4[C@@]5(C)CC[C@H](O[C@@H]6OC[C@H](O)[C@H](O)[C@H]6O)[C@@](C)(CO)[C@@H]5CC[C@]43C)[C@@H]2C1`, the Activity was “Not toxic”.
With `CC1(C)CC[C@@]23CC[C@]4(C)[C@@](OC2=O)([C@@H]3C1)[C@H]1O[C@H]1[C@@H]1[C@@]2(C)CC[C@H](O[C@@H]3OC[C@H](O)[C@H](O)[C@H]3O[C@@H]3O[C@H](CO)[C@@H](O)[C@H](O)[C@H]3O)[C@@](C)(CO)[C@@H]2CC[C@]14C` the Activity was “Not toxic”.
With `C[C@@H]1O[C@@H](O[C@H]2[C@H](O)[C@@H](O)[C@H](OC[C@H]3O[C@@H](OC(=O)[C@]45CCC(C)(C)C[C@H]4C4=CC[C@@H]6[C@@]7(C)CC[C@H](O[C@@H]8OC[C@H](O)[C@H](O)[C@H]8O[C@@H]8O[C@H](CO)[C@@H](O)[C@H](O)[C@H]8O)C(C)(C)[C@@H]7CC[C@@]6(C)[C@]4(C)CC5)[C@H](O)[C@@H](O)[C@@H]3O)O[C@@H]2CO)[C@H](O)[C@H](O)[C@H]1O` the Activity was “Not toxic”.

The compounds below were run on HL-60 (assay: Cytotoxicity against human HL60 cells after 72 hrs by MTT assay). Settings: HL-60, 72 h.
Assay type: functional, cell-based
Summary of the method: as §1
With `COc1cc([C@@H]2c3cc4c(cc3[C@@H](O[C@@H]3O[C@@H]5CO[C@@H](C)O[C@H]5[C@H](O)[C@H]3O)[C@H]3COC(=O)[C@H]23)OCO4)cc(OC)c1O` [ETOPOSIDE] the IC50 was 0.26 µg/mL (≈ 0.442 µM).
`CC1(C)CC[C@]2(C(=O)O)CC[C@]3(C)C(=CC[C@@H]4[C@@]5(C)CC[C@H](O[C@@H]6OC[C@H](O)[C@H](O)[C@H]6O[C@@H]6O[C@H](CO)[C@@H](O)[C@H](O)[C@H]6O)C(C)(C)[C@@H]5CC[C@]43C)[C@@H]2C1` was tested, and the IC50 was 10.8 µg/mL (≈ 14.4 µM).
With `CC1(C)CC[C@]2(C(=O)O)CC[C@]3(C)C(=CC[C@@H]4[C@@]5(C)CC[C@H](O[C@@H]6OC[C@H](O)[C@H](O)[C@H]6O)C(C)(CO)[C@@H]5CC[C@]43C)[C@@H]2C1` (stereo partly drawn) the IC50 was 12.5 µg/mL (≈ 20.7 µM).
Work on `CC1(C)CC[C@]2(C(=O)O)CC[C@]3(C)C(=CC[C@@H]4[C@@]5(C)CC[C@H](O[C@@H]6OC[C@H](O)[C@H](O)[C@H]6O[C@@H]6O[C@H](CO)[C@@H](O)[C@H](O)[C@H]6O)[C@@](C)(CO)[C@@H]5CC[C@]43C)[C@@H]2C1` yielded an IC50 of 15.9 µg/mL (≈ 20.7 µM).
For `CC1(C)CC[C@]2(C(=O)O)CC[C@]3(C)C(=CC[C@@H]4[C@@]5(C)CC[C@H](O[C@@H]6OC[C@H](O)[C@H](O)[C@H]6O)C(C)(C)[C@@H]5CC[C@]43C)[C@@H]2C1`, the IC50 was 3.4 µg/mL (≈ 5.77 µM).
With `CC1(C)CC[C@]2(C(=O)O)[C@H](O)C[C@]3(C)C(=CC[C@@H]4[C@@]5(C)CC[C@H](O[C@@H]6OC[C@H](O)[C@H](O)[C@H]6O)C(C)(C)[C@@H]5CC[C@]43C)[C@@H]2C1` the IC50 was 5.6 µg/mL (≈ 9.26 µM).
`CC1(C)CC[C@]2(C(=O)O)CC[C@]3(C)C(=CC[C@@H]4[C@@]5(C)CC[C@H](O[C@@H]6OC[C@H](O)[C@H](O)[C@H]6O)[C@@](C)(C=O)[C@@H]5CC[C@]43C)[C@@H]2C1` was tested, and the IC50 was 4.8 µg/mL (≈ 7.96 µM).
With `CC1(C)CC[C@]2(C(=O)O)[C@H](O)C[C@]3(C)C(=CC[C@@H]4[C@@]5(C)CC[C@H](O[C@@H]6OC[C@H](O)[C@H](O)[C@H]6O[C@@H]6O[C@H](CO)[C@@H](O)[C@H](O)[C@H]6O)C(C)(C)[C@@H]5CC[C@]43C)[C@@H]2C1` the IC50 was 11.8 µg/mL (≈ 15.4 µM).
